# According to ChEMBL document CHEMBL5543129, “Peptide Inhibitor Targeting the Extraterminal Domain in BRD4 Potently Suppresses Breast Cancer Both In Vitro and In Vivo” (J Med Chem, 2024):
# The source made the active and inactive calls. The rule behind the calls is not given here. Square brackets hold non-standard residues; d marks the D form. Peptide text beside a SMILES is read from it. Hyp = O=C(O)[C@@H]1C[C@@H](O)CN1; Ahx = NCCCCCC(=O)O
# Experiments:
# [1] = tested on: MCF7; test: Downregulation of CCND1 gene expression in human MCF7 cells at 10 uM incubated for 6 hrs by RT-qPCR analysis; type: functional, cell-based
# Summary of the method: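 Cells treated with peptide (10 μM) for 6 h; c-Myc, N-myc and CCND1 mRNA measured by RT-qPCR. Three biological repeats.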
# [2] = Toxicity in BALB/c mouse xenografted with human MDA-MB-231 cells assessed as change in liver weight at 12.5 mg/kg, ip administered every 2 days in presence of 50 mg/kg JQ1; type: organism-based; conditions: in vivo, 48 h
# Summary of the method: (§1)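 Female BALB/c nude mice (4–6 weeks) carried sc MDA-MB-231 xenografts (5 × 10^6 cells) and were randomized at about 50 mm3. Peptide (12.5 mg/kg ip in saline) and JQ1 (50 mg/kg ip, DMSO/10% HPBCD 1:10) were given every 2 days, alone or combined. Body weight was recorded, and heart, liver, spleen, lung and kidney morphology and weight were assessed.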
# [3] = tested on: Mus musculus; test: Downregulation of CCND1 mRNA expression in BALB/c mouse tumor xenografted with human MDA-MB-231 cells at 25 mg/kg, ip administered every 2 days by RT-qPCR analysis; type: functional, organism-based
# [4] = Toxicity in BALB/c mouse xenografted with human MCF7 cells assessed as change in liver at 12.5 mg/kg, ip administered every 2 days in presence of 12.5 mg/kg JMJD6 inhibitor; type: organism-based; conditions: in vivo, 48 h
# Summary of the method: (§2)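 Female BALB/c nude mice carried MCF7 xenografts (5 × 10^6 cells sc, E2 10–2 M brushed every 2 days) and were randomized at about 50 mm3. Peptide was given at 12.5 mg/kg ip every 2 days, and iJMJD6 (DMSO/PBS 1:20) at 12.5 mg/kg ip every other day, alone or combined. Body and organ weights were recorded.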
# [5] = Downregulation of […] protein expression in human MCF7 cells assessed as fold change in remaining c-Myc level at 10 uM incubated for 24 hrs by immunoblotting analysis (reference value: 1); type: functional
# Summary of the method: (§3)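 Cells treated with peptide (10 μM) for 24 h. Lysates in Tris/NaCl/EDTA/1% Triton X-100, run on 10% SDS-PAGE and immunoblotted with ECL detection. β-actin as loading control. Three repeats, quantified against untreated cells.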
# [6] = Downregulation of c-Myc protein expression in human MDA-MB-231 cells assessed as fold change in remaining c-Myc level at 10 uM incubated for 24 hrs by immunoblotting analysis (reference value: 1); type: functional
# Summary of the method: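 Cells (MCF7 or MDA-MB-231 in DMEM, 10% FBS, 37 °C, 5% CO2) are treated with peptide for 24 h. Lysates are taken in Tris/NaCl/EDTA/1% Triton buffer and run on 10% SDS-PAGE. Immunoblots are normalised to β-actin loading control; three repeats.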
# [7] = tested on: MCF7; test: Antitumor activity against human MCF7 cells xenografted in BALB/c nude mouse assessed as reduction in tumor growth at 25 mg/kg, ip administered every 2 days; type: functional, organism-based
# Summary of the method: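 Female BALB/c nude mice, 4–6 wk, given 5 × 10^6 cells in PBS subcutaneously; MCF7 mice also had E2 (10^-2 M) brushed on the neck every 2 days. Randomised at ~50 mm3. Peptide in 0.9% saline, 25 mg/kg ip every 2 days. Caliper volume (1/2 × L × W²) every 2 days.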
# [8] = tested on: T47D; test: Antiproliferative activity against human T47D cells at 10 uM incubated for 1 week in presence of fulvestrant by CellTiter 96 Aqueous One Solution based assay; type: functional, cell-based; conditions: time 1.0 weeks
# [9] = tested on: T47D; test: Inhibition of colony formation in human T47D cells at 10 uM incubated for 2 weeks in presence of tamoxifen by crystal violet staining based assay; type: functional, cell-based
# Summary of the method: (§4)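 Cells are seeded at 1 × 10^3/well and treated with peptide (10 μM) for 2 weeks, alone or with JQ1 5 μM, iJMJD6 10 μM, ICI 2.5 μM, or tamoxifen 3 μM (tamoxifen-resistant lines). Colonies are stained with crystal violet, dissolved in 10% acetic acid, and read at 590 nm. Three biological repeats.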
# [10] = Toxicity in BALB/c mouse xenografted with human MCF7 cells assessed as change in liver weight at 12.5 mg/kg, ip administered every 2 days in presence of 50 mg/kg JQ1; type: organism-based; conditions: in vivo, 48 h
# [11] = Toxicity in BALB/c mouse xenografted with human MCF7 cells assessed as change in heart at 12.5 mg/kg, ip administered every 2 days in presence of 12.5 mg/kg JMJD6 inhibitor; type: organism-based; conditions: in vivo, 48 h; summary of the method: as §2
# [12] = Downregulation of BRD4 protein expression in human MCF7 cells assessed as fold change in remaining BRD4 level at 10 uM incubated for 24 hrs by immunoblotting analysis (reference value: 1); type: functional; summary of the method: as §3
# [13] = tested on: Mus musculus; test: Downregulation of N-myc mRNA expression in BALB/c mouse tumor xenografted with human MCF7 cells at 25 mg/kg, ip administered every 2 days by RT-qPCR analysis; type: functional, organism-based
# [14] = Downregulation of BRD4 protein expression in BALB/c mouse tumor xenografted with human MDA-MB-231 cells assessed as fold change in remaining BRD4 level at 25 mg/kg, ip administered every 2 days by immunoblotting analysis; type: functional
# Summary of the method: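 Tumours taken from xenograft mice dosed with peptide at 25 mg/kg ip every 2 days. […] Three repeats.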
# [15] = Toxicity in BALB/c mouse xenografted with human MCF7 cells assessed as change in body weight at 12.5 mg/kg, ip administered every 2 days in presence of 12.5 mg/kg JMJD6 inhibitor; type: organism-based; conditions: in vivo, 48 h; summary of the method: as §2
# [16] = Toxicity in BALB/c mouse xenografted with human MCF7 cells assessed as change in kidney at 12.5 mg/kg, ip administered every 2 days in presence of 12.5 mg/kg JMJD6 inhibitor; type: organism-based; conditions: in vivo, 48 h; summary of the method: as §2
# [17] = Toxicity in BALB/c mouse xenografted with human MDA-MB-231 cells assessed as change in kidney morphology at 12.5 mg/kg, ip administered every 2 days in presence of 50 mg/kg JQ1; type: organism-based; conditions: in vivo, 48 h; summary of the method: as §1
# [18] = tested on: MCF7; test: Inhibition of colony formation in human MCF7 cells at 10 uM incubated for 2 weeks in presence of 5 uM JQ1 by crystal violet staining based assay; type: functional, cell-based; summary of the method: as §4
# [19] = Toxicity in BALB/c mouse xenografted with human MDA-MB-231 cells assessed as change in kidney weight at 12.5 mg/kg, ip administered every 2 days in presence of 50 mg/kg JQ1; type: organism-based; conditions: in vivo, 48 h; summary of the method: as §1
# [20] = Toxicity in BALB/c mouse xenografted with human MCF7 cells assessed as change in organ weight at 2.5 mg/kg, ip administered every 2 days in presence of 12.5 mg/kg fulvestrant; type: organism-based; conditions: in vivo, 48 h
# [21] = tested on: MCF7; test: Inhibition of cell migration in human MCF7 cells at 10 uM incubated for 24 hrs in presence of fulvestrant by inverted microscopic analysis; type: functional, cell-based
# Summary of the method: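 Cells are seeded at 5 × 10^5/well and scratched at 80–90% confluence. They are kept in serum-free medium with peptide (10 μM); partner agents are JQ1 5 μM, iJMJD6 10 μM, or ICI 2.5 μM. Wound area is imaged by inverted microscope at 0 and 12 or 24 h. Wound closure % = (A0−A1)/A0 × 100. Three biological repeats.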
# [22] = Toxicity in BALB/c mouse xenografted with human MCF7 cells assessed as change body weight at 12.5 mg/kg, ip administered every 2 days in presence of 50 mg/kg JQ1; type: organism-based; conditions: in vivo, 48 h
Compound,Activity [1],Activity [2],Activity [3],Activity [4],fold change (FC) [5],fold change (FC) [6],Activity [7],Activity [8],inhibition [9],Activity [10],Activity [11],fold change (FC) [12],Activity [13],fold change (FC) [14],Activity [15],Activity [16],Activity [17],inhibition [18],Activity [19],Activity [20],further results
CC[C@H](C)[C@H](NC(=O)[C@H](Cc1ccc(O)cc1)NC(=O)[C@@H]1C[C@@H](O)CN1C(=O)[C@H](C)NC(=O)[C@@H](NC(=O)CCCCCNC(=O)[C@H](CCC(=O)O)NC(=O)CNC(=O)[C@H](CS)NC(=O)[C@H](CCCCN)NC(=O)[C@H](Cc1ccccc1)NC(=O)[C@H](CCCCN)NC(=O)[C@H](CCC(N)=O)NC(=O)[C@H](CC(N)=O)NC(=O)[C@H](CCCNC(=N)N)NC(=O)[C@H](CCCNC(=N)N)NC(=O)[C@H](CCCNC(=N)N)NC(=O)[C@H](CCCNC(=N)N)NC(=O)[C@H](CCC(N)=O)NC(=O)[C@H](CCCNC(=N)N)NC(=O)[C@H](CCCNC(=N)N)NC(=O)[C@H](CCCCN)NC(=O)[C@H](CCCCN)NC(=O)[C@H](CCCNC(=N)N)NC(=O)CNC(=O)[C@@H](N)Cc1ccc(O)cc1)[C@@H](C)CC)C(=O)O (H-YGRKKRRQRRRRNQKFKCGE[Ahx]IA[Hyp]YI-OH),Active,Non-Toxic,Active,Non-Toxic,0.53,0.85,Active,Active,Active,Non-Toxic,Non-Toxic,0.63,Active,0.15,Non-Toxic,Non-Toxic,Non-Toxic,Active,Non-Toxic,Non-Toxic,inhibition [21]: Active; Activity [22]: Non-Toxic
H-YGRKKRRQRRRRNQKFKCGE-OH,Active,Non-Toxic,Active,Non-Toxic,0.45,0.77,Active,Active,Active,Non-Toxic,Non-Toxic,1.14,Active,0.63,Non-Toxic,Non-Toxic,Non-Toxic,Active,Non-Toxic,Non-Toxic,inhibition [21]: Active; Activity [22]: Non-Toxic
